# High-throughput results from PubChem.
# Rows were chosen to be rich in hits. Some 1.9% of all compounds tested hit in one or more screens of this group.
# LMPTP inh: LMPTP (human) inhibition. 360,000 tested, 0.22% active. inhibition, % at 20 µM. recombinant LMPTP-A, OMFP fluorogenic substrate, fluorescence intensity. P24666. AID 651560;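 active = compounds that cut the enzyme signal by at least half of the control window in the single-dose screen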;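 note: plate controls were DMSO wells with enzyme plus substrate for no effect and substrate without enzyme for full effect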
#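 material = LMPTP-A | quantity = 0.625 nM enzyme | reagent = OMFP substrate, 400 µM final | buffer or medium = Bis-Tris pH 6.0, DTT, detergent | detection = endpoint fluorescence intensity from OMFP dephosphorylation | dosing = single 20 µM dose | read-out basis = % inhibition relative to no-enzyme and uninhibited control wells | control set = no-enzyme and uninhibited controls | timing = 50 min at room temperature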
# Scp1 inh: blocks human Scp-1 phosphatase activity; Recombinant Scp1, phosphopeptide, malachite green phosphate absorbance; inhibition, % at 20 µM; 340,000 tested, 0.88% active; AID 493091;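 active = inhibition above about 50% at 20 µM, limit read from the data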;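 note: plate controls were DMSO wells with enzyme for no effect and wells lacking enzyme for full effect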
#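 System: SCP-1 catalytic domain; Reagent: Phospho 17-mer peptide substrate; Doses: one concentration, 20 µM, with 1.0% DMSO; Incubation: 45 min room-temperature reaction, 5 min colour, 30 min stabiliser; Signal: Phosphate-binding colour reagent, absorbance read at 630 nm.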
# FAS-TE inh: blocks the thioesterase domain of human fatty acid synthase; P49327; recombinant FAS-TE, OMFH fluorogenic substrate, fluorescence endpoint; inhibition, % at 15 µM; 360,000 tested, 0.67% active;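 active = compounds whose normalised, plate-corrected inhibition of enzyme fluorescence in the single-dose primary screen is 50% or more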;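 note: 0% = DMSO with enzyme and 100% = substrate without enzyme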
# SUMO1 PPI mod: modulators of human SUMO1-mediated protein-protein interactions; SUMO1 binding to a labelled peptide, TR-FRET, 1 h; inhibition, % at 20 µM; 360,000 tested, 0.33% active; in the data active = inhibition above about 37%
# STEP block: blocks human striatal-enriched tyrosine phosphatase. AID 588621. P54829. inhibition, % at 20 µM. recombinant STEP, OMFP fluorogenic substrate, fluorescence. 360,000 tested, 0.25% active;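 active = inhibition at 20 µM, scaled per plate between control wells, above about 37%, limit read from the data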;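 note: 0% = DMSO with enzyme and substrate and 100% = substrate only without enzyme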
# Target sequence (P54829 whole entry, looked up): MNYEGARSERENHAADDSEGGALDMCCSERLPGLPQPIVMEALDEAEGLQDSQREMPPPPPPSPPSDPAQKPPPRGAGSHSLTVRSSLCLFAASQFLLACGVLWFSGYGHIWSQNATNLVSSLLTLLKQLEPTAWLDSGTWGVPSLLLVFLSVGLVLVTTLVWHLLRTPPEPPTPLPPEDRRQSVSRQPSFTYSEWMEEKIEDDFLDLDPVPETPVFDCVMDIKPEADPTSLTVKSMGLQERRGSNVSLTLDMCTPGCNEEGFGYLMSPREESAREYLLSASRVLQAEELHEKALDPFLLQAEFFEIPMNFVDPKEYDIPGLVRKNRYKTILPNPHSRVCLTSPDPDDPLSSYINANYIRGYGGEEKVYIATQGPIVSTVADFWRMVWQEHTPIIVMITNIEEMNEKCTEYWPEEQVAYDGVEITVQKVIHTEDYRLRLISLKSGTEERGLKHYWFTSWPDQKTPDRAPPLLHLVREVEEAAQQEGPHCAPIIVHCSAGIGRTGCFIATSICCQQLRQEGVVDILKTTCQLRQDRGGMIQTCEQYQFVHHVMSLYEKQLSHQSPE
#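 System: isolated STEP enzyme; schedule: 20 min enzyme reaction at room temperature, protected from light; medium: Bis-Tris buffer pH 6.0, 2.5 mM DTT, 0.005% Tween 20; signal: fluorescence, 480/540 nm; dosing: single compound dose of 20 µM, 1% DMSO final; also added: OMFP substrate, 25 µM final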
# The depositor's hits bear a star; nt = not tested or not shown.
SMILES,LMPTP inh,Scp1 inh,FAS-TE inh,SUMO1 PPI mod,STEP block
COC(=O)C[C@H]1C=C[C@H](NC(=O)c2ccccn2)[C@@H](CO)O1,-2,nt,nt,5,nt
O=C(COc1ccc2c(-c3ccccc3)cc(=O)oc2c1)Nc1ccc(CCO)cc1,66*,-2,-1,-7,3
COc1ccccc1CCCNC(=O)C1CCC(=O)N(Cc2ccccc2F)C1 (configuration not stated),0,6,-4,-2,0
CCC(OC(=O)CN1C(=O)C(=O)c2ccccc21)C(=O)Nc1ccccc1OC (configuration not stated),-1,-3,0,-17,0
Cc1[nH]n(-c2ccccc2)c(=S)c1C=Nc1cccc([N+](=O)[O-])c1,-1,87*,-2,-9,1
CCCCOc1ccc(C2C(C(=O)c3ccc(C)o3)=C(O)C(=O)N2Cc2ccco2)cc1 (configuration not stated),51*,nt,12,-2,4
Cc1ccc2nc(-c3ccc4c(c3)NC(=O)CO4)cn2c1,73*,-15,-14,-2,-2
CCCCNc1nc2c(S(=O)(=O)c3ccccc3)nnn2c2ccccc12,0,-1,-2,-34,1
O=C(O)c1ccc(S(=O)(=O)c2ccccc2)cc1,0,-8,-5,-3,-4
O=C(/C=C/c1ccc(Br)cc1)NC(=S)Nc1ccc(S(=O)(=O)Nc2nccs2)cc1,16,-3,4,94*,-3
CCOc1cc(/C=C2\C(=O)ON=C2C)ccc1OCc1ccccc1,-1,-18,-12,40*,1
N#C/C(=C\C=C\c1ccccc1)c1nc(-c2ccc3c(c2)OCO3)cs1,2,-8,-50,-11,-8
CCCOc1ccc([N+](=O)[O-])cc1C1NC(=S)NC(c2ccccc2)=C1C(=O)OCC (configuration not stated),3,-10,66*,-13,-8
COc1cc([C@@H]2OC[C@@H]3[C@H]2CO[C@@H]3c2ccc3c(c2)OCO3)ccc1O,-1,-6,-5,3,1
CCC(C)[C@H](NC(=O)c1cc2cc(Cl)ccc2n1C)C(=O)N1CCC(C(=O)O)CC1 (some centres not stated),-1,-15,-1,0,2
CC(=O)Nc1ccc(Cl)cc1-c1ccccc1,0,3,-4,-1,-2
COc1ccc(-n2nc3c(N4CCC(C(=O)NCc5ccccc5C)CC4)nnc(C)c3c2C)cc1,26,30,4,16,-2
Cc1cc(C(C)(C)C)cc(C)c1Cn1c2[n+](c3ccc(C(F)(F)F)cc31)CCCCC2,0,66*,0,-19,0
N#Cc1c(N)c(C#N)c(-c2ccc3c(c2)OCO3)c2c1CCCC2,4,-14,37,44*,0
Cc1cc(C(=O)O)ccc1-c1ccc(/C=C2\SC(=O)N(CC(=O)Nc3ccc4c(c3)OCO4)C2=O)o1,80*,nt,-35,73*,64*
COC(=O)c1ccc(C(=O)Nc2ccc3nc(-c4ccncc4)[nH]c3c2)cc1,0,-10,1,51*,1
N#CC(C(=O)Nc1cccc(Cl)c1)=C1Nc2ccccc2N1,-1,0,3,62*,0
COC(=O)[C@@]1(Sc2ccc(C)cc2)CC(=O)N(C(=O)c2ccccc2)[C@@H]1c1ccccc1,1,nt,19,5,nt
COC(=O)c1cccc(-n2sc3ccccc3c2=O)c1,-2,95*,-14,-2,2
CC1CCN(C(=O)CSc2nnc(-c3ccccc3F)o2)CC1,-1,-4,1,54*,2
SMILES,LMPTP inh,Scp1 inh,FAS-TE inh,SUMO1 PPI mod,STEP block
C/C(=N/NC(=O)c1cc(-c2cccc([N+](=O)[O-])c2)n[nH]1)c1cccc(O)c1,0,-2,1,-14,0
CCCNC(=O)C1(C)CCCN(Cc2ccccc2C#N)C1 (configuration not stated),0,nt,-12,-7,-2
COc1ccc(NC(=O)CN2C(=O)COc3ccc(S(=O)(=O)N4CCCCCC4)cc32)cc1,0,23,18,-4,3
CN[C@@H](C)C(=O)NC[C@H]1O[C@@H](n2cnc3c(N)ncnc32)[C@H](O)[C@@H]1O,-2,1,-7,1,2
CCC(C)C(NC(=O)C(Cc1ccc(O)cc1)NC(=O)OCc1ccccc1)C(=O)OC (configuration not stated),0,nt,0,2,1
O=c1nc2c(-c3cccc(Br)c3)n[nH]n2c2ccccc12,6,6,-4,45*,-2
OC[C@@H]1CN(Cc2cccc(C(F)(F)F)c2)C[C@H](n2cnc3c(NCc4ccco4)ncnc32)O1,0,nt,1,4,-5
CC(C)c1ccc([C@@H]2O[C@H](CCc3ccccc3)CC3=C2C(=O)OC(C)(C)O3)cc1,5,nt,23,2,nt
Nc1ccc(C(=O)Nc2nc3ccccc3s2)cc1,-1,60*,-2,2,0
Cc1cc(Nc2ccccc2C(=O)O)n(-c2cccc(Cl)c2)n1,-1,-7,-4,42*,-1
Cn1c(SCC(=O)NC2CCCCC2)nnc1-c1cccc(N)c1,-1,-5,-4,41*,3
O=C(Cc1ccc(-n2c(=O)c3ccccc3n(Cc3ccc(F)cc3)c2=O)cc1)NCC1CCCO1 (configuration not stated),0,-30,-4,40*,2
O=C(CCS(=O)(=O)c1ccc(F)cc1)Nc1nc(-c2ccncc2)cs1,0,-5,-5,-1,57*
O=C1CCCN1CCCNc1nc(NCc2cccs2)nc2ccsc12,74*,nt,-8,1,1
CN(CC(=O)NCc1ccco1)S(=O)(=O)c1ccc2c(c1)n(C)c(=O)c(=O)n2C,-1,-4,-6,2,0
CCCCN(C)c1c(C)nc2ccc(C(=O)Nc3cc(-c4ccccc4)ccc3OC)cn12,9,nt,18,8,1
Cc1cccc(C)c1NC(=O)C(C1CC1)n1c(-c2ccc(-c3ccccc3)cc2)nc2ccccc21 (configuration not stated),7,nt,nt,-5,nt
CC1=C(C(=O)Nc2ccc(CC(=O)NCc3ccccc3C)cc2)SCCO1,0,-6,0,4,2
COc1ccc(/C=C2\CCn3c2nc2cc(C(=O)O)ccc2c3=O)cc1,-1,-1,-4,-22,0
Cc1ccc(-c2[nH]c3cc(C(=O)NCCCn4ccnc4)ccc3c(=O)c2O)cc1,51*,-14,-28,-47,5
Cc1cc(C)n2nc(SCC(=O)N/N=C/c3ccc(F)cc3)nc2n1,-2,3,-4,51*,-4
